Results collected from several papers.
pIC50: −log10 of the molar value.
Cell line: A549

| SMILES | effect on | method | time | notes | pIC50 |
| --- | --- | --- | --- | --- | --- |
| O=C(/N=c1\scc(-c2ccccc2)n1C1CCCCC1)c1ccc2ccccc2c1 | cell growth or viability | – | 48 h | – | 4.79 |
| CCC(=O)Nc1cc(Nc2nc(Nc3cnn(C)c3)c3sccc3n2)c(OC)cc1N(C)CCN(C)C | cell growth or viability | MTT | – | – | 5.15 |
| COc1cccc2c1C(=O)c1c(O)c3c(c(O)c1C2=O)C[C@@](O)(C(=O)CO)C[C@@H]3O[C@H]1C[C@H](N)[C@H](O)[C@H](C)O1 | cell growth or viability | SRB | – | – | 6.21 |
| CN(C)C/C=N/NC(=O)Nc1cc2c(Nc3ccc(F)c(Cl)c3)ncnc2cc1O[C@H]1CCOC1 | cell growth or viability | MTT | 72 h | – | 5.27 |
| NS(=O)(=O)OC[C@@H]1C[C@@H](n2ccc3c(N[C@H]4CCc5ccccc54)ncnc32)C[C@@H]1O | cell growth or viability | CCK-8 | 72 h | – | 6.10 |
| O=C1Nc2ccccc2/C1=N/NC(=O)c1cc2ccccc2[nH]1 | cell growth or viability | – | – | – | 4.89 |
| CCCNc1nc(NCCC)nc(Nc2ccc(Br)cc2)n1 | cell growth or viability | SRB | 72 h | – | 4.79 |
| COc1nc(OCc2cccc(-c3ccccc3)c2C)ccc1CNCCNC(C)=O | cell growth or viability | MTT | – | – | 5.34 |
| C=C(Cl)C(=O)Nc1cc(Nc2nc(N3CCc4sccc4C3)c3sccc3n2)c(OC)cc1N(C)CCN(C)C | cell growth or viability | MTT | – | – | 5.82 |
| COc1cccc(NC(=O)CN2C(=O)/C(=C/c3ccc(F)cc3)SC2=S)c1 | cell growth or viability | MTT | – | – | 4.84 |
| CC1=C(O)C(=O)C=C2C1=CC=C1[C@@]2(C)CC[C@@]2(C)[C@@H]3C[C@](C)(C(=O)OCCO)CC[C@]3(C)CC[C@]12C | cell growth or viability | MTT | 48 h | – | 5.50 |
| O=C(Nc1nnc(-c2cc3ccccc3[nH]2)s1)c1cc2c([nH]c3ccccc32)c(-c2ccc(F)cc2)n1 | cell growth or viability | MTT | 72 h | – | 5.44 |
| CCC(=O)Nc1cc(Nc2nc(N3CCc4sccc4C3)c3cccnc3n2)c(OC)cc1N1CCC(N(C)C)CC1 | cell growth or viability | MTT | – | – | 5.90 |
| CC1=C(O)C(=O)C=C2C1=CC=C1[C@@]2(C)CC[C@@]2(C)[C@@H]3C[C@](C)(C(=O)OCCCCCO)CC[C@]3(C)CC[C@]12C | cell growth or viability | MTT | 48 h | – | < 4.00 |
| COC(=O)/C=C/C=C/c1ccc2c(c1)OCO2 | cell growth or viability | SRB | – | – | 3.79 |
| CN1C(=O)/C(=N\NC(=O)c2cc3ccccc3[nH]2)c2cc(F)ccc21 | cell growth or viability | – | – | – | 5.55 |
| O=C(Nc1nnc(-c2cc3ccccc3[nH]2)s1)c1cc2c([nH]c3ccccc32)c(-c2ccc(Cl)cc2)n1 | cell growth or viability | MTT | 72 h | – | 5.48 |
| COc1ccnc(COc2ccc(NC(=O)Nc3ccc(Cl)c(C(F)(F)F)c3)cc2)c1OC | cell growth or viability | MTT | 72 h | – | 4.81 |
| COc1cc2ncnc(Nc3ccc(F)c(Cl)c3)c2cc1NC(=O)N/N=C/c1cccn1CCN(C)C | cell growth or viability | MTT | 72 h | – | 5.37 |
| C=CC(=O)Nc1cccc(Oc2nc(Nc3ccc(N4CCN(C)CC4)cc3)nc3ccsc23)c1 | cell growth or viability | MTT | – | – | 5.37 |
| COc1ccccc1/C=C/CNCC(O)COc1ccc2c(c1)[nH]c1ccccc12 (centres unmarked) | cell growth or viability | CCK-8 | 72 h | – | 5.17 |

| SMILES | effect on | method | time | notes | pIC50 |
| --- | --- | --- | --- | --- | --- |
| Cc1c(NC(=O)c2ccc(C(C)(C)C)cc2)cccc1-c1cn(C)c(=O)c(Nc2ccc(C(=O)N3CCOCC3)cc2)n1 | cell growth or viability | – | – | – | < 5.00 |
| COc1ccc(-c2csc(Nc3ccc4c(O)ncnc4c3)n2)cc1 | cell growth or viability | MTT | – | – | 4.60 |
| CC(C)(C)NC(=O)NNC(=O)c1ccc(Nc2nccc(-c3ccccn3)n2)cc1 | cell growth or viability | MTT | – | – | < 4.40 |
| COc1ccc(/C=C/C(=O)C(=Cc2ccc(F)cc2)C(=O)/C=C/c2ccc(OC)c(OC)c2)cc1OC | colony formation | – | 9 days | – | > 6.70 |
| C=CC1=C(C)c2cc3[nH]c(cc4nc(cc5[nH]c(cc1n2)c(C)c5CCC(=O)O)C(CCC(=O)O)=C4C)c(C)c3C=C | cell growth or viability | – | 4 h | dark | < 4.00 |
| COc1ccc(-c2nn(-c3ccc(S(C)(=O)=O)cc3)cc2/C=N/N=c2\[nH]c(-c3ccc(Br)cc3)cs2)cc1 | cell growth or viability | MTT | 48 h | – | 4.84 |
| C=CC(=O)Nc1cc(Nc2nccc(-c3cn(C)c4ccccc34)n2)c(OC)cc1N(C)CCN(C)C | cell growth or viability | MTT | – | – | 6.42 |
| O=C(N/N=C/c1cccn1CCCN1CCCCC1)Nc1cc2c(Nc3ccc(F)c(Cl)c3)ncnc2cc1O[C@H]1CCOC1 | cell growth or viability | MTT | 72 h | – | 5.61 |
| Cc1ccc(C)n1-c1ccc(-c2nnco2)cc1 | cell growth or viability | MTT | 72 h | – | 3.65 |
| COCCCOc1ccnc(COc2ccc(NC(=O)Nc3ccc(Cl)cc3)cc2)c1C | cell growth or viability | MTT | 72 h | – | 4.99 |
| Cc1ccc(NC(=O)NNC(=O)c2ccc(Nc3nccc(-c4cccnc4)n3)cc2)cc1 | cell growth or viability | MTT | 24 h | – | 5.08 |
| O=C(NC(=S)N1CCCCC1)c1ccc2ccccc2c1 | cell growth or viability | – | 48 h | – | 5.23 |
| COc1ccccc1OCCNCC(O)COc1cccc2[nH]c3ccccc3c12 (centres unmarked) | cell growth or viability | CCK-8 | 72 h | – | 4.64 |
| COCCCOc1ccnc(COc2ccc(NC(=O)Nc3cc(F)cc(F)c3)cc2)c1C | cell growth or viability | MTT | 72 h | – | 4.35 |
| CN1CCN(C/C=N/NC(=O)Nc2cc3c(Nc4ccc(F)c(Cl)c4)ncnc3cc2O[C@H]2CCOC2)CC1 | cell growth or viability | MTT | 72 h | – | 5.36 |
| COCCCOc1ccnc(COc2ccc(NC(=O)Nc3ccc(OC)cc3)cc2)c1C | cell growth or viability | MTT | 72 h | – | 4.94 |
| COc1cccc(C(=O)O[C@@H]2CN3Cc4c(cc5c(c4OC)OCO5)[C@@]24C=C[C@H](OC)C[C@@H]34)c1 | cell growth or viability | WST-1 | – | – | < 5.00 |
| O=C(/N=C1\S/C(=C\c2ccc(Cl)cc2)C(=O)N1C1CCCCC1)c1ccc2ccccc2c1 | cell growth or viability | – | 48 h | – | 4.75 |
| Nc1ccc(-c2csc(Nc3ccc4c(O)ncnc4c3)n2)cc1 | cell growth or viability | MTT | – | – | 4.53 |
| COc1cc2ncnc(Nc3ccc(F)c(Cl)c3)c2cc1NC(=O)N/N=C/c1cccn1CCN1CCCCC1 | cell growth or viability | MTT | 72 h | – | 5.64 |
